Series [1] can be described thus: GSH reactivity in […] at 30 degreeC assessed as second-order reaction rate constant. Type of series: ADME. Conditions: buffer.
Substrate in series [2]: O=[N+]([O-])c1ccc(Cl)c([N+](=O)[O-])c1
Nature of the series: Substrate activity at N-terminal His6 tagged human GSTA4-4 expressed in Escherichia coli BL21(DE3) assessed as catalytic constant at pH 6.5 at 30 degreeC by Michaelis-Menten analysis. The procedure, abridged: (§1)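 N-terminal His6/TEV-tagged human enzyme, expressed in E. coli BL21(DE3) and Ni-NTA purified. Run in 0.1 M sodium phosphate, pH 6.5, 30 °C. CDNB was varied with GSH fixed at 10 mM, or GSH was varied with CDNB fixed at 1 mM (GSH constants apparent). Conjugate formation read at 340 nm as initial rates over ≥1 min, in triplicate. A single background rate was subtracted, then fitted to Michaelis–Menten by non-linear regression.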

Substrate in series [3]: O=[N+]([O-])c1ccc(Cl)c([N+](=O)[O-])c1
Nature of the series: Substrate activity at N-terminal His6 tagged human GSTA4-4 expressed in Escherichia coli BL21(DE3) assessed as Km at pH 6.5 at 30 degreeC by Michaelis-Menten analysis. The essentials: as §1

Substrate in series [4]: O=[N+]([O-])c1ccc(Cl)c([N+](=O)[O-])c1
In words: Substrate activity at N-terminal His6 tagged human GSTA4-4 expressed in Escherichia coli BL21(DE3) assessed as Kcat/Km at pH 6.5 at 30 degreeC by Michaelis-Menten analysis. The essentials: as §1

Substrate in series [5]: O=[N+]([O-])c1ccc(Cl)c([N+](=O)[O-])c1
Nature of the series: Substrate activity at N-terminal His6 tagged human GSTA4-4 expressed in Escherichia coli BL21(DE3) assessed as catalytic constant at pH 8 at 30 degreeC by Michaelis-Menten analysis. The essentials:
(§2)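 His6/TEV-tagged human GST was expressed in E. coli BL21(DE3) and purified on Ni-NTA. Assays used 0.1 M HEPES-HCl, pH 8, 30 °C. One substrate was varied: CDNB or chloronitrobenzene derivatives (derivatives 0.0625–2 mM) with 10 mM GSH, or GSH with 1 mM CDNB. Initial conjugate-formation rates were read at substrate-specific wavelengths, in triplicate. Triplicate background rates were subtracted. Enzyme amount was adjusted as needed. Fit by Michaelis–Menten non-linear regression or Lineweaver–Burk.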

Substrate in series [6]: O=[N+]([O-])c1ccc(Cl)c([N+](=O)[O-])c1
In words: Substrate activity at N-terminal His6 tagged human GSTA4-4 expressed in Escherichia coli BL21(DE3) assessed as Km at pH 8 at 30 degreeC by Michaelis-Menten analysis. The essentials: as §2

Substrate in series [7]: O=[N+]([O-])c1cc([N+](=O)[O-])c(NCCCC[P+](c2ccccc2)(c2ccccc2)c2ccccc2)cc1Cl
In words: (§3) Substrate activity at N-terminal His6 tagged human GSTA4-4 expressed in Escherichia coli BL21(DE3) assessed as Kcat/Km at pH 8 at 30 degreeC by Michaelis-Menten analysis. The procedure, abridged:
as §2

Substrate in series [8]: O=[N+]([O-])c1ccc(Cl)c([N+](=O)[O-])c1
Described as §3. The procedure, abridged: as §2

Substrate in series [9]: COC(=O)c1cc([N+](=O)O)ccc1Cl
In words: Substrate activity at N-terminal His6 tagged human GSTA4-4 expressed in Escherichia coli BL21(DE3) assessed as catalytic constant at pH 8 at 30 degreeC by Lineweaver-Burk plot analysis. The procedure, abridged: (§4)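 N-terminal His6/TEV-tagged enzyme was expressed in E. coli BL21(DE3) by IPTG induction at 15 °C and purified on Ni-NTA. Assays used 0.1 M HEPES-HCl pH 8, 30°C, with GSH fixed at 10 mM and substrate varied from 0.0625 to 2 mM. Conjugate formation was read by UV absorbance, and initial rates were measured in triplicate after subtracting the background rate. Constants came from a double-reciprocal Lineweaver-Burk fit.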

Substrate in series [10]: COC(=O)c1cc([N+](=O)O)ccc1Cl
Nature of the series: (§5) Substrate activity at N-terminal His6 tagged human GSTA4-4 expressed in Escherichia coli BL21(DE3) assessed as Kcat/Km at pH 8 at 30 degreeC by Lineweaver-Burk plot analysis. The procedure, abridged: as §4

Substrate in series [11]: COC(=O)c1ccc(Cl)c([N+](=O)[O-])c1
The description is as §5. The procedure, abridged:
as §4

Substrate in series [12]: O=C(NCCCCC[P+](c1ccccc1)(c1ccccc1)c1ccccc1)c1ccc(Cl)c([N+](=O)[O-])c1
The series is described as §5. The essentials:
as §4

Substrate in series [13]: O=[N+]([O-])c1ccc(Cl)c([N+](=O)[O-])c1
In words: Substrate activity at N-terminal His6 tagged human GSTA1-1 expressed in Escherichia coli BL21(DE3) assessed as catalytic constant at pH 6.5 at 30 degreeC by Michaelis-Menten analysis. The essentials:
as §1

Substrate in series [14]: O=[N+]([O-])c1ccc(Cl)c([N+](=O)[O-])c1
In words: Substrate activity at N-terminal His6 tagged human GSTA1-1 expressed in Escherichia coli BL21(DE3) assessed as Km at pH 6.5 at 30 degreeC by Michaelis-Menten analysis. The essentials:
as §1

Substrate in series [15]: O=[N+]([O-])c1ccc(Cl)c([N+](=O)[O-])c1
In words: Substrate activity at N-terminal His6 tagged human GSTA1-1 expressed in Escherichia coli BL21(DE3) assessed as Kcat/Km at pH 6.5 at 30 degreeC by Michaelis-Menten analysis. The essentials:
as §1

Substrate in series [16]: O=[N+]([O-])c1ccc(Cl)c([N+](=O)[O-])c1
In words: Substrate activity at N-terminal His6 tagged human GSTA1-1 expressed in Escherichia coli BL21(DE3) assessed as catalytic constant at pH 8 at 30 degreeC by Michaelis-Menten analysis. The essentials:
as §2

Substrate in series [17]: O=[N+]([O-])c1ccc(Cl)c([N+](=O)[O-])c1
In words: Substrate activity at N-terminal His6 tagged human GSTA1-1 expressed in Escherichia coli BL21(DE3) assessed as Km at pH 8 at 30 degreeC by Michaelis-Menten analysis. The procedure, abridged: as §2

Substrate in series [18]: O=[N+]([O-])c1cc([N+](=O)[O-])c(NCCCC[P+](c2ccccc2)(c2ccccc2)c2ccccc2)cc1Cl
Nature of the series: (§6) Substrate activity at N-terminal His6 tagged human GSTA1-1 expressed in Escherichia coli BL21(DE3) assessed as Kcat/Km at pH 8 at 30 degreeC by Michaelis-Menten analysis. The essentials:
as §2

Substrate in series [19]: O=[N+]([O-])c1ccc(Cl)c([N+](=O)[O-])c1
The series is described as §6. The essentials: as §2

Substrate in series [20]: O=C(NCCCCC[P+](c1ccccc1)(c1ccccc1)c1ccccc1)c1cc([N+](=O)O)ccc1Cl
Nature of the series: Substrate activity at N-terminal His6 tagged human GSTA1-1 expressed in Escherichia coli BL21(DE3) assessed as catalytic constant at pH 8 at 30 degreeC by Lineweaver-Burk plot analysis. The essentials:
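Assayed in 0.1 M HEPES-HCl pH 8 at 30°C. GSH fixed at 10 mM and chloronitrobenzene substrate varied 0.0625–2 mM. Initial rate of GS-conjugate formation read by UV absorbance at a substrate-specific wavelength. Background chemical rate (triplicate) subtracted. Triplicate rates, kcat from best-line fit of double-reciprocal plot.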

Substrate in series [21]: COC(=O)c1cc([N+](=O)O)ccc1Cl
In words: (§7) Substrate activity at N-terminal His6 tagged human GSTA1-1 expressed in Escherichia coli BL21(DE3) assessed as Kcat/Km at pH 8 at 30 degreeC by Lineweaver-Burk plot analysis. The procedure, abridged:
as §4

Substrate in series [22]: COC(=O)c1ccc(Cl)c([N+](=O)[O-])c1
The series is described as §7. The procedure, abridged: as §4

Substrate in series [23]: O=C(NCCCCC[P+](c1ccccc1)(c1ccccc1)c1ccccc1)c1cc([N+](=O)O)ccc1Cl
The series is described as §7. The essentials: as §4

Substrate in series [24]: O=C(NCCCCC[P+](c1ccccc1)(c1ccccc1)c1ccccc1)c1ccc(Cl)c([N+](=O)[O-])c1
The description is as §7. The procedure, abridged:
as §4

Substrate in series [25]: O=[N+]([O-])c1ccc(Cl)c([N+](=O)[O-])c1
In words: Substrate activity at N-terminal His6 tagged human GSTK1-1 expressed in Escherichia coli BL21(DE3) assessed as catalytic constant at pH 8 at 30 degreeC by Michaelis-Menten analysis. The essentials: as §2

Substrate in series [26]: O=[N+]([O-])c1ccc(Cl)c([N+](=O)[O-])c1
In words: Substrate activity at N-terminal His6 tagged human GSTK1-1 expressed in Escherichia coli BL21(DE3) assessed as Km at pH 8 at 30 degreeC by Michaelis-Menten analysis. The procedure, abridged: as §2

Substrate in series [27]: O=[N+]([O-])c1cc([N+](=O)[O-])c(NCCCC[P+](c2ccccc2)(c2ccccc2)c2ccccc2)cc1Cl
In words: (§8) Substrate activity at N-terminal His6 tagged human GSTK1-1 expressed in Escherichia coli BL21(DE3) assessed as Kcat/Km at pH 8 at 30 degreeC by Michaelis-Menten analysis. The essentials:
as §2

Substrate in series [28]: O=[N+]([O-])c1ccc(Cl)c([N+](=O)[O-])c1
Described as §8. The essentials:
as §2

Substrate in series [29]: COC(=O)c1cc([N+](=O)O)ccc1Cl
Nature of the series: Substrate activity at N-terminal His6 tagged human GSTK1-1 expressed in Escherichia coli BL21(DE3) assessed as catalytic constant at pH 8 at 30 degreeC by Lineweaver-Burk plot analysis. The procedure, abridged: as §4

Substrate in series [30]: COC(=O)c1cc([N+](=O)O)ccc1Cl
Nature of the series: (§9) Substrate activity at N-terminal His6 tagged human GSTK1-1 expressed in Escherichia coli BL21(DE3) assessed as Kcat/Km at pH 8 at 30 degreeC by Lineweaver-Burk plot analysis. The procedure, abridged:
as §4

Substrate in series [31]: COC(=O)c1ccc(Cl)c([N+](=O)[O-])c1
Described as §9. The procedure, abridged: as §4

A word on the kcat: it is the number of substrate molecules converted per active site and unit of time at saturation. As a reminder, the Km is the concentration of substrate that gives half-maximal velocity. As usually defined, the kcat/Km is the second-order rate constant that governs catalysis at low substrate concentration.

Consider `COC(=O)c1ccc(Cl)c([N+](=O)[O-])c1`, for which, in series [1], the K is 2.92 10^-6/mM/s.

As for `O=[N+]([O-])c1cc([N+](=O)[O-])c(NCCCC[P+](c2ccccc2)(c2ccccc2)c2ccccc2)cc1Cl`, the K in series [1] was 1.5 10^-5/mM/s.

Turning to `O=[N+]([O-])c1ccc(Cl)c([N+](=O)[O-])c1` [DINITROCHLOROBENZENE], the K in [1] is 5.05 10^-5/mM/s.

B1: Glutathione S-transferase A4 (Homo sapiens), O15217 (protein)
chain: MAARPKLHYPNGRGRMESVRWVLAAAGVEFDEEFLETKEQLYKLQDGNHLLFQQVPMVEIDGMKLVQTRSILHYIADKHNLFGKNLKERTLIDMYVEGTLDLLELLIMHPFLKPDDQQKEVVNMAQKAIIRYFPVFEKILRGHGQSFLVGNQLSLADVILLQTILALEEKIPNILSAFPFLQEYTVKLSNIPTIKRFLEPGSKKKPPPDEIYVRTVYNIFRP
Consider B1, for which the values for the kcat in series [2], in series [5] and in series [9] were 14.9 s⁻¹, 4.94 s⁻¹ and 5.61 10^-2/s, respectively. In addition, the values for the Michaelis constant (Km) in series [3] and in [6] were 5200 µM and 253 µM, respectively. In addition, the catalytic efficiency (kcat/Km) in series [4] was 2930 M⁻¹ s⁻¹; in series [7], 32200 M⁻¹ s⁻¹; in series [8] it was 19500 M⁻¹ s⁻¹; in series [10], 5.91 10^-2/mM/s; in series [11] it was 146 M⁻¹ s⁻¹; in [12] it was 2570 M⁻¹ s⁻¹.

B2: Glutathione S-transferase A1 (Homo sapiens), P08263 (protein)
chain: MAEKPKLHYFNARGRMESTRWLLAAAGVEFEEKFIKSAEDLDKLRNDGYLMFQQVPMVEIDGMKLVQTRAILNYIASKYNLYGKDIKERALIDMYIEGIADLGEMILLLPVCPPEEKDAKLALIKEKIKNRYFPAFEKVLKSHGQDYLVGNKLSRADIHLVELLYYVEELDSSLISSFPLLKALKTRISNLPTVKKFLQPGSPRKPPMDEKSLEEARKIFRF
In the case of B2, the catalytic constant (kcat) in [13] is 35.4 s⁻¹; in series [16], 45.3 s⁻¹; in series [20] it was 4.67 10^-2/s. The Michaelis-Menten constant (Km) is 492 µM in series [14] and 128 µM in [17]. Besides, the kcat/Km in [15] is 71900 M⁻¹ s⁻¹; in series [18] it was 101000 M⁻¹ s⁻¹; in series [19], 353000 M⁻¹ s⁻¹; in series [21] it was 1380 M⁻¹ s⁻¹; in series [22], 4320 M⁻¹ s⁻¹; in series [23] it was 6.49 10^-2/mM/s. The catalytic efficiency (kcat/Km) in series [24] was 21600 M⁻¹ s⁻¹.

B3: Glutathione S-transferase kappa 1 (Homo sapiens), Q9Y2Q3 (protein)
chain: MGPLPRTVELFYDVLSPYSWLGFEILCRYQNIWNINLQLRPSLITGIMKDSGNKPPGLLPRKGLYMANDLKLLRHHLQIPIHFPKDFLSVMLEKGSLSAMRFLTAVNLEHPEMLEKASRELWMRVWSRNEDITEPQSILAAAEKAGMSAEQAQGLLEKIATPKVKNQLKETTEAACRYGAFGLPITVAHVDGQTHMLFGSDRMELLAHLLGEKWMGPIPPAVNARL
As for B3, the kcat in series [25] was 14.6 s⁻¹; in series [29], 9.45 10^-2/s. Further, the Km in [26] stood at 1900 µM. For the same molecule, the kcat/Km is 287 M⁻¹ s⁻¹ in series [27], 7670 M⁻¹ s⁻¹ in [28], 6.13 10^-2/mM/s in [30] and 351 M⁻¹ s⁻¹ in series [31].

For the origin of these results see ChEMBL document CHEMBL5550118, “Human mitochondrial glutathione transferases: Kinetic parameters and accommodation of a mitochondria-targeting group in substrates” (Bioorg Med Chem, 2024).
